Assay results reported in ChEMBL document CHEMBL1938318, “Design, synthesis and evaluation of novel molecules with a diphenyl ether nucleus as potential antitubercular agents” (Bioorg Med Chem Lett, 2012).
Active and inactive are the calls of the source. The calls are words filed in the database; no cut-off is given here.

Assays:
[1] = tested on: Mycobacterium tuberculosis; assay: Antitubercular activity against Mycobacterium bovis BCG infected in BALB/c mouse assessed as log reduction in CFU in lungs at 25 mg/kg, po qd administered 48 hrs post infection for 6 weeks measured after 6 weeks (reference value: 4.64+/-0.17 log10CFU); assay type: functional, variant bovis BCG
How it was run: (§1)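 Female BALB/c mice infected intravenously with approx. 1 × 10⁵ CFU M. bovis BCG; compound given orally at 25 mg/kg once daily for six weeks, then sacrificed. Lung and spleen homogenates plated on modified Lowenstein-Jensen medium, colonies counted after six weeks at 37 °C; mean log10 CFU per organ versus vehicle-treated group (n = 6–8 mice/group).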

[2] = tested on: Mycobacterium tuberculosis; assay: Antitubercular activity against Mycobacterium bovis BCG infected in BALB/c mouse assessed as log reduction in CFU in spleen at 25 mg/kg, po qd administered 48 hrs post infection for 6 weeks measured after 6 weeks (reference value: 4.79+/-0.25 log10CFU); assay type: functional, variant bovis BCG; how it was run: as §1
[3] = tested on: Mycobacterium tuberculosis; assay: Antitubercular activity against Mycobacterium bovis BCG infected in BALB/c mouse assessed as reduction in perivascular accumulation of epitheloid macrophages in lungs at 25 mg/kg, po qd administered 48 hrs post infection for 6 weeks by hematoxylin/eosin staining; assay type: functional, organism-based; set-up: dose 25 mg/kg; settings: variant bovis BCG
[4] = tested on: Mycobacterium tuberculosis; assay: Antitubercular activity against Mycobacterium bovis BCG infected in BALB/c mouse assessed as reduction in peribronchial accumulation of epitheloid macrophages in lungs at 25 mg/kg, po qd administered 48 hrs post infection for 6 weeks by hematoxylin/eosin staining; assay type: functional, organism-based; set-up: dose 25 mg/kg; settings: variant bovis BCG
[5] = tested on: Mycobacterium tuberculosis; assay: Antitubercular activity against Mycobacterium bovis BCG infected in BALB/c mouse assessed as reduction in perivascular accumulation of granulocytes in lungs at 25 mg/kg, po qd administered 48 hrs post infection for 6 weeks by hematoxylin/eosin staining; assay type: functional, organism-based; set-up: dose 25 mg/kg; settings: variant bovis BCG
[6] = tested on: Mycobacterium tuberculosis; assay: Antitubercular activity against Mycobacterium bovis BCG infected in BALB/c mouse assessed as reduction in peribronchial accumulation of granulocytes in lungs at 25 mg/kg, po qd administered 48 hrs post infection for 6 weeks by hematoxylin/eosin staining; assay type: functional, organism-based; set-up: dose 25 mg/kg; settings: variant bovis BCG
[7] = tested on: Mycobacterium tuberculosis; assay: Antitubercular activity against Mycobacterium bovis BCG infected in BALB/c mouse assessed as reduction in perivascular accumulation of lymphocytes in lungs at 25 mg/kg, po qd administered 48 hrs post infection for 6 weeks by hematoxylin/eosin staining; assay type: functional, organism-based; set-up: dose 25 mg/kg; settings: variant bovis BCG
[8] = tested on: Mycobacterium tuberculosis; assay: Antitubercular activity against Mycobacterium bovis BCG infected in BALB/c mouse assessed as reduction in peribronchial accumulation of lymphocytes in lungs at 25 mg/kg, po qd administered 48 hrs post infection for 6 weeks by hematoxylin/eosin staining; assay type: functional, organism-based; set-up: dose 25 mg/kg; settings: variant bovis BCG

For `NNC(=O)c1ccncc1` [ISONIAZID], which log10cfu [1] is on record?
Its log10cfu is 2.

And the log10cfu [2]?
The log10cfu was 3.

Which results are given for `O=C(Cc1cccc(Oc2ccccc2)c1)Nc1ccc(Cl)c(Cl)c1`?
log10cfu [1]: 2; log10cfu [2]: 2; Activity [3]: Active; Activity [4]: Active; Activity [5]: Active; Activity [6]: Active; Activity [7]: Active; Activity [8]: Active
